Among the data in ChEMBL document CHEMBL1155470, “Colloid formation by drugs in simulated intestinal fluid” (J Med Chem, 2010) are IC50 and Activity values, retold here.

Data set [1] addresses T1, Cruzipain (Trypanosoma cruzi, UniProt P25779). As to the kind of experiment: Inhibition of Trypanosoma cruzi cruzaine preincubated for 5 mins before substrate addition by fluorescence assay in presence of 0.01% Triton X-100.
A short description of data set [2]: Colloidal aggregation in fed state simulated intestinal fluid at 450 uM by dynamic light scattering-based beads autocorrelation assay in presence of 1.8% DMSO. The data set is classed as physicochemical. The settings on record: simulated gi fluid. Summed up:
(§1)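 FeSSIF samples examined by DLS (826.6 nm laser, 90° detector, room temperature), comparing autocorrelation curves with blank FeSSIF. The micelle background was checked with 200 nm calibration beads diluted in FeSSIF. Drug samples were made by diluting DMSO stocks into filtered FeSSIF (15 mM taurocholate, 3.75 mM lecithin).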

Data set [3] is described as follows: Colloidal aggregation in fed state simulated intestinal fluid by dynamic light scattering assay in presence of 1.8% DMSO. The data set is classed as physicochemical. The note with it: simulated gi fluid. Summed up: (§2)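 Concentrated DMSO stocks diluted into filtered FeSSIF: blank FeSSIF plus 15 mM sodium taurocholate and 3.75 mM lecithin, dissolved at 37 °C. Final DMSO 1% unless otherwise noted. Particle size by dynamic light scattering at 826.6 nm, detector at 90°, 100% laser power. Values are averages of three or more independent measurements at room temperature.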

For data set [4], the target named is T1, Cruzipain. Briefly: Inhibition of Trypanosoma cruzi cruzaine preincubated for 5 mins before substrate addition by fluorescence assay in absence of Triton X-100.
The nature of data set [5]: Colloidal aggregation in fed state simulated intestinal fluid assessed as colloid radius at 10 uM by dynamic light scattering assay in presence of 1% DMSO. The note with it: simulated gi fluid.
Data set [6] in a line: Colloidal aggregation in fed state simulated intestinal fluid assessed as colloid radius at 450 uM by dynamic light scattering assay in presence of 1% DMSO. It counts as physicochemical. The note with it: simulated gi fluid. Put shortly:
as §2

Data set [7] is described as follows: Colloidal aggregation in fed state simulated intestinal fluid by dynamic light scattering assay in presence of 6% DMSO. It counts as physicochemical. The note with it: simulated gi fluid. Put shortly: as §2
A short description of data set [8]: Colloidal aggregation in fed state simulated intestinal fluid assessed as colloid radius at 600 uM by dynamic light scattering assay in presence of 6% DMSO. The note with it: simulated gi fluid.
The nature of data set [9]: Colloidal aggregation in fed state simulated intestinal fluid at 600 uM by dynamic light scattering-based beads autocorrelation assay in presence of 6% DMSO. The data set is classed as physicochemical. The note with it: simulated gi fluid. Summed up: as §1
Data set [10] can be described thus: Colloidal aggregation in fed state simulated intestinal fluid assessed as colloid radius at 20 uM by dynamic light scattering assay in presence of 1% DMSO. The data set is classed as physicochemical. The settings on record: simulated gi fluid. Put shortly:
as §2

Data set [11] in a line: Colloidal aggregation in fed state simulated intestinal fluid assessed as colloid radius at 250 uM by dynamic light scattering assay in presence of 1% DMSO. The note with it: simulated gi fluid. It counts as physicochemical. Summed up: as §2
A short description of data set [12]: Colloidal aggregation in fed state simulated intestinal fluid by dynamic light scattering assay in presence of 0.5% DMSO. The data set is classed as physicochemical. The note with it: simulated gi fluid. Summed up:
as §2

A short description of data set [13]: Colloidal aggregation in phosphate buffer at 200 uM by transmission electron microscopy in presence of 0.2% DMSO. It counts as physicochemical. Summed up:
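Drug DMSO stocks diluted into 50 mM phosphate buffer. Samples adsorbed ~30 s onto glow-discharged formvar/carbon-coated copper grids and negatively stained with 2% ammonium molybdate. Imaged by transmission electron microscopy at 80 kV, standard magnification 25 000.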

Data set [14] is described as follows: Colloidal aggregation in fed state simulated intestinal fluid assessed as colloid radius at 100 uM by dynamic light scattering assay in presence of 1% DMSO. The data set is classed as physicochemical. The settings on record: simulated gi fluid. Summed up: as §2
The nature of data set [15]: Colloidal aggregation in fed state simulated intestinal fluid at 700 uM by transmission electron microscopy in presence of 3% DMSO. It counts as physicochemical. The note with it: simulated gi fluid. Summed up:
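Drug DMSO stocks diluted into FeSSIF. Samples adsorbed ~30 s onto glow-discharged formvar/carbon-coated copper grids and negatively stained with 2% ammonium molybdate. Viewed by transmission electron microscopy at 80 kV, standard magnification 25 000, calibrated with catalase crystals and ferritin.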

Data set [16] is described as follows: Colloidal aggregation in fed state simulated intestinal fluid by dynamic light scattering assay in presence of 3% DMSO. It counts as physicochemical. The note with it: simulated gi fluid. Summed up:
as §2

Data set [17] is described as follows: Colloidal aggregation in fed state simulated intestinal fluid assessed as colloid radius at 600 uM by dynamic light scattering assay in presence of 3% DMSO. It counts as physicochemical. The settings on record: simulated gi fluid. Put shortly:
as §2

The nature of data set [18]: Binding affinity to beta-lactamase AmpC at 700 uM after 30 mins by SDS-PAGE. Put shortly: (§3)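 Cosedimentation in FeSSIF, with and without 2 μg AmpC β-lactamase added per sample. Samples centrifuged at 16000g for 30 min at room temperature. Supernatant removed completely; pellets resuspended in DMSO plus 50 mM KPi pH 7.0 and run on SDS-PAGE. Protein detected by silver staining. Drug-only pellets included as background controls.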

Data set [19] is described as follows: Colloidal aggregation in fed state simulated intestinal fluid by dynamic light scattering-based beads autocorrelation assay in presence of 1% DMSO. It counts as physicochemical. The settings on record: simulated gi fluid. Put shortly: as §1
Data set [20] is described as follows: Aggregation-based binding affinity to beta-lactamase AmpC at 700 uM in fed state simulated intestinal fluid after 30 mins by silver staining in presence of 3% DMSO. Summed up:
as §3

A short description of data set [21]: Colloidal aggregation in fed state simulated intestinal fluid assessed as colloid radius at 500 uM by dynamic light scattering assay in presence of 1% DMSO. The data set is classed as physicochemical. The note with it: simulated gi fluid. Summed up: as §2
Data set [22] in a line: Colloidal aggregation in fed state simulated intestinal fluid assessed as colloid radius at 5 uM by dynamic light scattering assay in presence of 1% DMSO. It counts as physicochemical. The settings on record: simulated gi fluid. Summed up:
as §2

Data set [23] in a line: Colloidal aggregation in fed state simulated intestinal fluid assessed as colloid radius at 50 uM by dynamic light scattering assay in presence of 1% DMSO. The data set is classed as physicochemical. The note with it: simulated gi fluid. Put shortly: as §2

The IC50 is the concentration at which inhibition is half-maximal.

The source made the active and inactive calls. The rule behind the calls is not given here.

T1 sequence (P25779 whole entry): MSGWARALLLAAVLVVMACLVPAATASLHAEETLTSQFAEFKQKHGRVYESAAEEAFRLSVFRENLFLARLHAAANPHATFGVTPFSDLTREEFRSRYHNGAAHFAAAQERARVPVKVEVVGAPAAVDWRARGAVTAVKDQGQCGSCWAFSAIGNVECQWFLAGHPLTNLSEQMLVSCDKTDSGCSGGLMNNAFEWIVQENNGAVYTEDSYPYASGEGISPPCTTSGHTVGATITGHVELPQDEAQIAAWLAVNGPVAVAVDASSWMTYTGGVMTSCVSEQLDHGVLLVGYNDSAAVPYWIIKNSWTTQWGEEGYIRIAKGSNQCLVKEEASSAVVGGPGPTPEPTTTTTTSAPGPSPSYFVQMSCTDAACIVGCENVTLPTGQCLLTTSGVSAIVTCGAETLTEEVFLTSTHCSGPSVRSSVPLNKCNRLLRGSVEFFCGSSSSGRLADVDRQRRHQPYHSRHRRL

As to `CC(C)OC(=O)C(C)(C)Oc1ccc(C(=O)c2ccc(Cl)cc2)cc1` [FENOFIBRATE], the IC50 was more than 500 µM on Cruzipain [1] and 61 µM against Cruzipain [4]. Also, the Activity entry is “Active” in data set [2], 450 µM in data set [3], 129 nm in [5] and 113.8 nm in data set [6].
On to `CC(C)/N=c1\cc2n(-c3ccc(Cl)cc3)c3ccccc3nc-2cc1Nc1ccc(Cl)cc1` [CLOFAZIMINE], for which the results for the IC50 on Cruzipain [1] and against Cruzipain [4] were 40 µM and 6 µM, respectively. The Activity in [7] was 600 µM; in data set [8], 103.7 nm; in data set [5], 356.1 nm; in data set [9] it was “Active”.
In the case of `O=C(c1ccc(OCCN2CCCCC2)cc1)c1c(-c2ccc(O)cc2)sc2cc(O)ccc12` [RALOXIFENE], the IC50 came out at 128 µM at Cruzipain [1] and 33 µM at Cruzipain [4]. Further, the Activity in data set [10] was 192.2 nm.
For the compound `COc1cc2ncnc(Nc3ccc(F)c(Cl)c3)c2cc1OCCCN1CCOCC1` [GEFITINIB], the IC50 on Cruzipain [1] was 148 µM; against Cruzipain [4], 88 µM. Further, the Activity was 160.1 nm in data set [11] and 250 µM in data set [12].
For the compound `CC(C)Nc1cccnc1N1CCN(C(=O)c2cc3cc(NS(C)(=O)=O)ccc3[nH]2)CC1.CS(=O)(=O)O` [DELAVIRDINE MESYLATE], the IC50 at Cruzipain [1] is more than 200 µM; against Cruzipain [4], 122 µM. Moreover, the Activity result is “Active” in data set [13]; 195.1 nm in [14]; “Active” in data set [15]; 100 µM in [12]; 600 µM in data set [16]; 62.8 nm in data set [17]. For the same compound, in data set [19], the result was Active. The outcome in data set [18] was inactive. The result in data set [20] was Active.
In the case of `CN(C)CCCN1c2ccccc2Sc2ccc(Cl)cc21.Cl` [CHLORPROMAZINE HYDROCHLORIDE], the Activity in [21] is recorded as 29.2 nm.
In the case of `Cc1cccc(CN2CCN(C(c3ccccc3)c3ccc(Cl)cc3)CC2)c1.Cl` (stereo unspecified) [MECLIZINE DIHCL], the IC50 was more than 250 µM at Cruzipain [1] and 129 µM on Cruzipain [4]. Also, in data set [22], the Activity was 133.3 nm.
Take `C(=C\c1ccccc1)/CN1CCN(C(c2ccccc2)c2ccccc2)CC1` [CINNARIZINE]: the IC50 at Cruzipain [1] was more than 300 µM; at Cruzipain [4] it was 124 µM.
Consider `O=C(Nc1cccc2c(=O)cc(-c3nnn[nH]3)oc12)c1ccc(OCCCCc2ccccc2)cc1`, for which, in data set [23], the Activity is on record as 1167.7 nm. Besides, the IC50 is 68 µM at Cruzipain [1] and 7 µM against Cruzipain [4].
Consider `COC(=O)[C@H](c1ccccc1Cl)N1CCc2sccc2C1` [CLOPIDOGREL BISULFATE], for which the IC50 on Cruzipain [1] is more than 300 µM; against Cruzipain [4], 123 µM.
